Measurements from ChEMBL document CHEMBL5058577, “EUbOPEN Chemogenomics Library 2 (Multiplex)” (2022).

System: Fibroblast
Test: Multiplex assay against human fibroblast
Type: toxicity, cell-based
Method in brief: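 Cells were classed with CellPathfinder machine-learning gating, first as Hoechst high-intensity objects or normal cells, then (normal cells) as healthy, pyknosed or fragmented nuclei, and finally (pyknosed cells) as mitotic or apoptotic. Staining of live cells at seeding used Hoechst33342, BioTracker Green Microtubule Cytoskeleton Dye, MitoTracker Red and Annexin V Alexa Fluor 680, with imaging on a CQ1 microscope at 37°C and 5% CO2 after compound addition. Tubulin, mitochondrial-mass and membrane-permeability phenotypes are per cents of healthy-nucleus cells.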

[1] = 12 h, 1 µM, compound concentration 1 uM, replicate 1
[2] = 12 h, 1 µM, compound concentration 1 uM, replicate 2
[3] = 12 h, 10 µM, compound concentration 10 uM, replicate 1
[4] = 12 h, 10 µM, compound concentration 10 uM, replicate 2
[5] = 24 h, 1 µM, compound concentration 1 uM, replicate 1
[6] = 24 h, 1 µM, compound concentration 1 uM, replicate 2
[7] = 24 h, 10 µM, compound concentration 10 uM, replicate 1
[8] = 24 h, 10 µM, compound concentration 10 uM, replicate 2
[9] = 48 h, 1 µM, compound concentration 1 uM, replicate 1
[10] = 48 h, 1 µM, compound concentration 1 uM, replicate 2
[11] = 48 h, 10 µM, compound concentration 10 uM, replicate 1
[12] = 48 h, 10 µM, compound concentration 10 uM, replicate 2

## Cc1c(Cc2ccc3ccccc3n2)c2cc(F)ccc2n1CC(=O)O [TIMAPIPRANT]
[1]
  Population Apoptotic (%): 41%
  Population Fragmented Nuclei (%): 12%
  Population Healthy Nuclei (%): 67%
  Population Hoechst High Intensity Objects (%): 5%
  Population Membrane Permeable-Phenotype (%): 1%
  Population Mitochondria Different-Phenotype (%): 7%
  Population Mitotic Cells (%): 58%
  Population Normal (%): 94%
  Population Pyknosed Nuclei (%): 19%
  Population Tubulin-Different-Phenotype (%): 26%
  Total Cell Count: 171
[2]
  Population Apoptotic (%): 33%
  Population Fragmented Nuclei (%): 28%
  Population Healthy Nuclei (%): 49%
  Population Membrane Permeable-Phenotype (%): 9%
  Population Mitochondria Different-Phenotype (%): 4%
  Population Mitotic Cells (%): 66%
  Population Pyknosed Nuclei (%): 22%
  Population Tubulin-Different-Phenotype (%): 43%
  Total Cell Count: 142
[3]
  Population Apoptotic (%): 66%
  Population Fragmented Nuclei (%): 13%
  Population Healthy Nuclei (%): 77%
  Population Hoechst High Intensity Objects (%): 2%
  Population Membrane Permeable-Phenotype (%): 0%
  Population Mitochondria Different-Phenotype (%): 7%
  Population Mitotic Cells (%): 33%
  Population Normal (%): 97%
  Population Pyknosed Nuclei (%): 8%
  Population Tubulin-Different-Phenotype (%): 35%
  Total Cell Count: 147
[4]
  Population Apoptotic (%): 53%
  Population Fragmented Nuclei (%): 26%
  Population Healthy Nuclei (%): 53%
  Population Hoechst High Intensity Objects (%): 5%
  Population Membrane Permeable-Phenotype (%): 1%
  Population Mitotic Cells (%): 46%
  Population Normal (%): 95%
  Population Pyknosed Nuclei (%): 19%
  Population Tubulin-Different-Phenotype (%): 43%
  Total Cell Count: 160
[5]
  Population Apoptotic (%): 33%
  Population Fragmented Nuclei (%): 9%
  Population Healthy Nuclei (%): 73%
  Population Hoechst High Intensity Objects (%): 1%
  Population Membrane Permeable-Phenotype (%): 3%
  Population Mitochondria Different-Phenotype (%): 2%
  Population Mitotic Cells (%): 66%
  Population Normal (%): 98%
  Population Pyknosed Nuclei (%): 17%
  Population Tubulin-Different-Phenotype (%): 26%
  Total Cell Count: 158
[6]
  Population Apoptotic (%): 47%
  Population Fragmented Nuclei (%): 30%
  Population Healthy Nuclei (%): 52%
  Population Hoechst High Intensity Objects (%): 5%
  Population Membrane Permeable-Phenotype (%): 7%
  Population Mitochondria Different-Phenotype (%): 4%
  Population Mitotic Cells (%): 52%
  Population Normal (%): 94%
  Population Tubulin-Different-Phenotype (%): 38%
  Total Cell Count: 142
[7]
  Population Apoptotic (%): 66%
  Population Fragmented Nuclei (%): 14%
  Population Healthy Nuclei (%): 77%
  Population Hoechst High Intensity Objects (%): 2%
  Population Membrane Permeable-Phenotype (%): 0%
  Population Mitochondria Different-Phenotype (%): 6%
  Population Mitotic Cells (%): 33%
  Population Normal (%): 97%
  Population Pyknosed Nuclei (%): 8%
  Population Tubulin-Different-Phenotype (%): 30%
  Total Cell Count: 150
[8]
  Population Apoptotic (%): 52%
  Population Fragmented Nuclei (%): 29%
  Population Healthy Nuclei (%): 58%
  Population Hoechst High Intensity Objects (%): 7%
  Population Membrane Permeable-Phenotype (%): 3%
  Population Mitochondria Different-Phenotype (%): 10%
  Population Mitotic Cells (%): 47%
  Population Normal (%): 92%
  Population Pyknosed Nuclei (%): 12%
  Population Tubulin-Different-Phenotype (%): 52%
  Total Cell Count: 164
[9]
  Population Apoptotic (%): 72%
  Population Fragmented Nuclei (%): 15%
  Population Healthy Nuclei (%): 72%
  Population Hoechst High Intensity Objects (%): 7%
  Population Membrane Permeable-Phenotype (%): 0%
  Population Mitochondria Different-Phenotype (%): 2%
  Population Mitotic Cells (%): 27%
  Population Normal (%): 92%
  Population Pyknosed Nuclei (%): 12%
  Population Tubulin-Different-Phenotype (%): 25%
  Total Cell Count: 162
[10]
  Population Apoptotic (%): 61%
  Population Fragmented Nuclei (%): 36%
  Population Healthy Nuclei (%): 48%
  Population Hoechst High Intensity Objects (%): 6%
  Population Membrane Permeable-Phenotype (%): 2%
  Population Mitochondria Different-Phenotype (%): 1%
  Population Mitotic Cells (%): 38%
  Population Normal (%): 94%
  Population Pyknosed Nuclei (%): 14%
  Population Tubulin-Different-Phenotype (%): 34%
  Total Cell Count: 150
[11]
  Population Apoptotic (%): 66%
  Population Fragmented Nuclei (%): 18%
  Population Healthy Nuclei (%): 75%
  Population Hoechst High Intensity Objects (%): 5%
  Population Membrane Permeable-Phenotype (%): 0%
  Population Mitochondria Different-Phenotype (%): 3%
  Population Mitotic Cells (%): 33%
  Population Normal (%): 94%
  Population Pyknosed Nuclei (%): 6%
  Population Tubulin-Different-Phenotype (%): 31%
  Total Cell Count: 152
[12]
  Population Apoptotic (%): 60%
  Population Fragmented Nuclei (%): 30%
  Population Healthy Nuclei (%): 59%
  Population Hoechst High Intensity Objects (%): 2%
  Population Membrane Permeable-Phenotype (%): 1%
  Population Mitochondria Different-Phenotype (%): 1%
  Population Mitotic Cells (%): 40%
  Population Normal (%): 97%
  Population Pyknosed Nuclei (%): 9%
  Population Tubulin-Different-Phenotype (%): 37%
  Total Cell Count: 157
